According to ChEMBL document CHEMBL1151972, “Cytotoxic asterosaponins capable of promoting polymerization of tubulin from the starfish Culcita novaeguineae” (J Nat Prod, 2009):

Legend:
Tubulin (Sus scrofa) [1] = biological target: T1, Tubulin (Sus scrofa) (UniProt P02554+P02550); test: Induction of pig brain tubulin polymerization assessed as end point promote coefficient at 11.7 uM by first high-throughput screening end-point assay
Summary of the method: (§1)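 Tubulin prepared from pig brain; first high-throughput screening step. Polymerization followed by turbidity, end-point reading of the absorbance change at 350 nm, expressed as Pe (percent end-point promote coefficient). Samples above 20% Pe counted as active. Three independent experiments, eight replicate wells each.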

Tubulin (Sus scrofa) [2] = biological target: T1, Tubulin (Sus scrofa); test: Induction of pig brain tubulin polymerization assessed as kinetic promote coefficient at 11.7 uM by first high-throughput screening end-point assay
Tubulin (Sus scrofa) [3] = biological target: T1, Tubulin (Sus scrofa); test: Induction of pig brain tubulin polymerization assessed as kinetic promote coefficient at 9.3 uM by first high-throughput screening end-point assay
Tubulin (Sus scrofa) [4] = biological target: T1, Tubulin (Sus scrofa); test: Induction of pig brain tubulin polymerization assessed as end point promote coefficient at 9.3 uM by first high-throughput screening end-point assay; summary of the method: as §1
Bel-7402 = test: Cytotoxicity against human Bel7402 cells after 72 hrs by SRB assay; assay type: functional, cell-based; conditions: Bel-7402, 72 h
Summary of the method: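 Human hepatoma BEL7402 cells; sulforhodamine B protein-staining assay after 72 h exposure. Dose-response curves plotted. IC50 = concentration giving 50% reduction in absorbance relative to control cells. Three independent experiments, each concentration in three replicate wells.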

K562 = test: Cytotoxicity against human K562 cells after 72 hrs by MTT assay; assay type: functional, cell-based; conditions: K562, 72 h
Summary of the method: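 Human leukemia K-562 cells; MTT colorimetric viability assay after 72 h exposure. IC50 read from dose-response curves as the concentration giving 50% lower absorbance than control cells. Mean of three independent experiments, triplicate wells per concentration.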

Tubulin (Sus scrofa) [5] = biological target: T1, Tubulin (Sus scrofa); test: Induction of pig brain tubulin polymerization assessed as end point promote coefficient at 8.9 uM by first high-throughput screening end-point assay; summary of the method: as §1
Tubulin (Sus scrofa) [6] = biological target: T1, Tubulin (Sus scrofa); test: Induction of pig brain tubulin polymerization assessed as kinetic promote coefficient at 8.9 uM by first high-throughput screening end-point assay

T1 sequence (P02550 whole entry, looked up): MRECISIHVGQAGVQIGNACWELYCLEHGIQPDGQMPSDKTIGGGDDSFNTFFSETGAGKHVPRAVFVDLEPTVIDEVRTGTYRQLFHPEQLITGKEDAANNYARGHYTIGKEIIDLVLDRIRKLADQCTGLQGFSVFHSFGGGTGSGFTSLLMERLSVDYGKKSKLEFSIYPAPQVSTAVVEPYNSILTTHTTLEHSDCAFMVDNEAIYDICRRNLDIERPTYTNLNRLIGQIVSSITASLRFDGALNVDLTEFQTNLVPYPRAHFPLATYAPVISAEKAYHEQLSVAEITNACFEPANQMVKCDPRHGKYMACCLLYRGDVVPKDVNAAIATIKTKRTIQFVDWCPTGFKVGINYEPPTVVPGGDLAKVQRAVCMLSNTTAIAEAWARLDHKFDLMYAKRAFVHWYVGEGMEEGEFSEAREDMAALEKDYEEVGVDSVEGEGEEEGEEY
T1 sequence (P02554 whole entry, looked up): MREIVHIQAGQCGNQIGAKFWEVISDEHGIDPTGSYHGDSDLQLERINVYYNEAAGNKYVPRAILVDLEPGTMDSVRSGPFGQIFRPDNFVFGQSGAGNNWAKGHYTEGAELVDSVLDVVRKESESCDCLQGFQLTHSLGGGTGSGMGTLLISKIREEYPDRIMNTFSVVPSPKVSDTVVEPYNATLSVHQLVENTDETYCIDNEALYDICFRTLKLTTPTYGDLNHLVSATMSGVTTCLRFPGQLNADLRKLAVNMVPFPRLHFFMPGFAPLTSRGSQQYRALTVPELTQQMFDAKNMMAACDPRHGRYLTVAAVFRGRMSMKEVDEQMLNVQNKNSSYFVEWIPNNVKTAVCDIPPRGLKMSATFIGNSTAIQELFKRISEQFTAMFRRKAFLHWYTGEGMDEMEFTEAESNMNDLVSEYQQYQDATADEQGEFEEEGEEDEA

Row | SMILES | Activity (Tubulin (Sus scrofa) [1]) [%] | Activity (Tubulin (Sus scrofa) [2]) [%] | Activity (Tubulin (Sus scrofa) [3]) [%] | Activity (Tubulin (Sus scrofa) [4]) [%] | IC50 (Bel-7402) [nM] | IC50 (K562) [nM] | Activity (Tubulin (Sus scrofa) [5]) [%] | Activity (Tubulin (Sus scrofa) [6]) [%]
1 | CC(=O)O[C@H]1C(=O)[C@@]2(C)[C@H]([C@H](OC(=O)c3ccccc3)[C@]3(O)C[C@H](OC(=O)[C@H](O)[C@@H](NC(=O)c4ccccc4)c4ccccc4)C(C)=C1C3(C)C)[C@]1(OC(C)=O)CO[C@@H]1C[C@@H]2O | 32 | 100 | – | – | – | – | – | –
2 | CO[C@@H]1[C@@H](O)[C@H](O[C@H]2[C@H](O[C@@H]3[C@@H](O)[C@H](O[C@H]4C[C@@H]5C(=CC[C@]6(C)[C@@H]([C@H](C)CC[C@H](OS(=O)(=O)O)C(C)C)CC[C@@H]56)[C@@]5(C)CC[C@H](OS(=O)(=O)O)C[C@H]45)O[C@H](CO)[C@H]3O)OC[C@@H](O)[C@@H]2O)O[C@H](C)[C@H]1O [NOVAEGUINOSIDE C] | – | – | 149 | 42 | 700 | 1300 | – | –
3 | CO[C@@H]1[C@@H](O)[C@H](O[C@H]2[C@H](O[C@@H]3[C@@H](O)[C@H](O[C@H]4C[C@@H]5C(=CC[C@]6(C)[C@@H]([C@H](C)/C=C/[C@@H](C)[C@@H](C)C(=O)NCCS(=O)(=O)O)CC[C@@H]56)[C@@]5(C)CC[C@H](OS(=O)(=O)O)C[C@H]45)O[C@H](CO)[C@H]3O)OC[C@@H](O)[C@@H]2O)O[C@H](C)[C@H]1O [NOVAEGUINOSIDE D] | – | – | – | – | 4100 | 4600 | 23 | 85
4 | CC[C@@]1(O)C(=O)OCc2c1cc1n(c2=O)Cc2cc3cc(O)ccc3nc2-1 [HYDROXYCAMPTOTHECIN] | – | – | – | – | 400 | 180 | – | –
